Activity calls are given as the source filed them. The calls are words filed in the database; no cut-off is given here.
Experiments:
NCI-H460 [1] = assay: Induction of apoptosis in human NCI-H460 cells in serum free medium at 50 nM after 12 hrs by Hoechst 33342/propidium iodide staining based fluorescence microscopy; assay type: functional
How it was run: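 NCI-H460 cells exposed to a single 50 nM concentration for 12 h. Cells stained with Hoechst 33342 and propidium iodide. Blue cells with condensed or fragmented nuclei were scored as apoptotic and red, ruptured cells as necrotic. Result given as % apoptotic cell death; N = 6, one-way ANOVA.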

NCI-H460 [2] = assay: Cytotoxicity against human NCI-H460 cells assessed as cell death in serum free medium at 10 nM after 12 hrs by Hoechst 33342/propidium iodide staining based fluorescence microscopy; assay type: functional
How it was run: (§1)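 NCI-H460 human lung cancer cells exposed 12 h to 10 nM–10 μM drug, including a 50 nM single-concentration test. Nuclei were stained with Hoechst 33342 and necrotic cells with propidium iodide. Apoptotic cells were scored by condensed or fragmented blue nuclei and necrotic cells by red PI staining. Total cell death (apoptosis plus necrosis) was recorded; N = 6.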

NCI-H460 [3] = assay: Cytotoxicity against human NCI-H460 cells assessed as cell death in serum free medium at 25 nM after 12 hrs by Hoechst 33342/propidium iodide staining based fluorescence microscopy; assay type: functional; how it was run: as §1
NCI-H460 [4] = assay: Cytotoxicity against human NCI-H460 cells assessed as cell death in serum free medium at 50 nM after 12 hrs by Hoechst 33342/propidium iodide staining based fluorescence microscopy; assay type: functional; how it was run: as §1
NCI-H460 [5] = assay: Cytotoxicity against human NCI-H460 cells assessed as cell death in serum free medium at 75 nM after 12 hrs by Hoechst 33342/propidium iodide staining based fluorescence microscopy; assay type: functional; how it was run: as §1
NCI-H460 [6] = assay: Cytotoxicity against human NCI-H460 cells assessed as cell death in serum free medium at 100 nM after 12 hrs by Hoechst 33342/propidium iodide staining based fluorescence microscopy; assay type: functional; how it was run: as §1
NCI-H460 [7] = assay: Cytotoxicity against human NCI-H460 cells assessed as cell death in serum free medium at 250 nM after 12 hrs by Hoechst 33342/propidium iodide staining based fluorescence microscopy; assay type: functional; how it was run: as §1
NCI-H460 [8] = assay: Cytotoxicity against human NCI-H460 cells assessed as cell death in serum free medium at 500 nM after 12 hrs by Hoechst 33342/propidium iodide staining based fluorescence microscopy; assay type: functional; how it was run: as §1
NCI-H460 [9] = assay: Cytotoxicity against human NCI-H460 cells assessed as cell death in serum free medium at 1000 nM after 12 hrs by Hoechst 33342/propidium iodide staining based fluorescence microscopy; assay type: functional; how it was run: as §1
NCI-H460 [10] = assay: Cytotoxicity against human NCI-H460 cells assessed as cell death in serum free medium at 10000 nM after 12 hrs by Hoechst 33342/propidium iodide staining based fluorescence microscopy; assay type: functional; how it was run: as §1
NCI-H460 [11] = assay: Induction of apoptosis in human NCI-H460 cells in serum free medium after 12 hrs by Hoechst 33342/propidium iodide staining based fluorescence microscopy; assay type: functional, cell-based
How it was run: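 NCI-H460 cells treated for 12 h at 10 nM to 10 μM. Total cell death (apoptosis plus necrosis) scored by Hoechst 33342/propidium iodide staining, with N = 6 and two-way ANOVA. IC50 obtained by nonlinear regression. Table values are the mean of three independent experiments with duplicate determinations.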

NCI-H460 [12] = assay: Ratio of digitoxin IC50 to compound IC50 for human NCI-H460 cells after 12 hrs by Hoechst 33342/propidium iodide staining based fluorescence microscopy; assay type: functional
NCI-H460 [13] = assay: Cytotoxicity against human NCI-H460 cells assessed as cell viability at 1 nM after 48 hrs by MTT assay; assay type: functional; conditions: NCI-H460, 48 h, read-out: Activity
How it was run: (§2)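 Viability of NCI-H460 cells was measured by MTT (mitochondrial enzymatic activity) after 48 h exposure, within a dose series spanning 1 nM–10 μM. N = 9, analysed by two-way ANOVA.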

NCI-H460 [14] = assay: Cytotoxicity against human NCI-H460 cells assessed as cell viability at 10 nM after 48 hrs by MTT assay; assay type: functional; conditions: NCI-H460, 48 h, read-out: Activity; how it was run: as §2
NCI-H460 [15] = assay: Cytotoxicity against human NCI-H460 cells assessed as cell viability at 25 nM after 48 hrs by MTT assay; assay type: functional; conditions: NCI-H460, 48 h, read-out: Activity; how it was run: as §2
NCI-H460 [16] = assay: Cytotoxicity against human NCI-H460 cells assessed as cell viability at 50 nM after 48 hrs by MTT assay; assay type: functional; conditions: NCI-H460, 48 h, read-out: Activity; how it was run: as §2
NCI-H460 [17] = assay: Cytotoxicity against human NCI-H460 cells assessed as cell viability at 100 nM after 48 hrs by MTT assay; assay type: functional; conditions: NCI-H460, 48 h, read-out: Activity; how it was run: as §2
NCI-H460 [18] = assay: Cytotoxicity against human NCI-H460 cells assessed as cell viability at 500 nM after 48 hrs by MTT assay; assay type: functional; conditions: NCI-H460, 48 h, read-out: Activity; how it was run: as §2
NCI-H460 [19] = assay: Cytotoxicity against human NCI-H460 cells assessed as cell viability at 1000 nM after 48 hrs by MTT assay; assay type: functional; conditions: NCI-H460, 48 h, read-out: Activity; how it was run: as §2
NCI-H460 [20] = assay: Cytotoxicity against human NCI-H460 cells assessed as cell viability after 48 hrs by MTT assay; assay type: functional; conditions: NCI-H460, 48 h
How it was run: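 NCI-H460 cells were exposed to drug for 48 h, and viability was read by MTT as mitochondrial enzymatic activity. GI50 was derived from dose-response curves (1 nM–10 μM). Values are from three independent experiments with duplicate determinations, given with standard error of the mean.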

CCRF-CEM = assay: Cytotoxicity against human CCRF-CEM cells after 48 hrs by sulforhodamine B assay; assay type: functional
HL-60(TB) = assay: Cytotoxicity against human HL-60(TB) cells after 48 hrs by sulforhodamine B assay; assay type: functional; conditions: HL-60, 48 h
K562 = assay: Cytotoxicity against human K562 cells after 48 hrs by sulforhodamine B assay; assay type: functional; conditions: K562, 48 h
HCC 2998 = assay: Cytotoxicity against human HCC2998 cells after 48 hrs by sulforhodamine B assay; assay type: functional; conditions: HCC 2998, 48 h
HCT-116 = assay: Cytotoxicity against human HCT116 cells after 48 hrs by sulforhodamine B assay; assay type: functional
SF-539 = assay: Cytotoxicity against human SF539 cells after 48 hrs by sulforhodamine B assay; assay type: functional; conditions: SF-539, 48 h
U-251 = assay: Cytotoxicity against human U251 cells after 48 hrs by sulforhodamine B assay; assay type: functional; conditions: U-251, 48 h
SK-MEL-2 = assay: Cytotoxicity against human SK-MEL-2 cells after 48 hrs by sulforhodamine B assay; assay type: functional
IGROV-1 = assay: Cytotoxicity against human IGROV1 cells after 48 hrs by sulforhodamine B assay; assay type: functional; conditions: IGROV-1, 48 h
OVCAR-5 = assay: Cytotoxicity against human OVCAR5 cells after 48 hrs by sulforhodamine B assay; assay type: functional; conditions: OVCAR-5, 48 h
OVCAR-8 = assay: Cytotoxicity against human OVCAR8 cells after 48 hrs by sulforhodamine B assay; assay type: functional; conditions: OVCAR-8, 48 h
NCI/ADR-RES = assay: Cytotoxicity against human NCI/ADR-RES cells after 48 hrs by sulforhodamine B assay; assay type: functional
CAKI-1 = assay: Cytotoxicity against human Caki1 cells after 48 hrs by sulforhodamine B assay; assay type: functional; conditions: CAKI-1, 48 h
RXF 393 = assay: Cytotoxicity against human RXF393 cells after 48 hrs by sulforhodamine B assay; assay type: functional; conditions: RXF 393, 48 h
BT-549 = assay: Cytotoxicity against human BT549 cells after 48 hrs by sulforhodamine B assay; assay type: functional; conditions: BT-549, 48 h
T47D = assay: Cytotoxicity against human T47D cells after 48 hrs by sulforhodamine B assay; assay type: functional
MDA-MB-435 = assay: Cytotoxicity against human MDA-MB-435 breast cancer cells after 48 hrs by sulforhodamine B assay; assay type: functional; conditions: MDA-MB-435, 48 h
NCI-H460 [21] = assay: Growth inhibition of human NCI-H460 cells after 48 hrs by MTT assay; assay type: functional
How it was run: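 NCI-H460 viability measured by MTT (mitochondrial enzymatic activity) after 48 h exposure at 1 nM to 10 μM. GI50 derived from dose-response curves, with N = 9 and two-way ANOVA. Values are the mean of three independent experiments with duplicate determinations.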

C[C@@H]1O[C@@H](O[C@H]2CC[C@@]3(C)[C@H](CC[C@@H]4[C@@H]3CC[C@]3(C)[C@@H](C5=CC(=O)OC5)CC[C@]43O)C2)CC[C@H]1O [RAMNODIGIN]
Activity (NCI-H460 [1]): 42.463% | Activity (NCI-H460 [2]): 18.12% | Activity (NCI-H460 [3]): 22.09% | Activity (NCI-H460 [4]): 52.04% | Activity (NCI-H460 [5]): 77.04% | Activity (NCI-H460 [6]): 98.61% | Activity (NCI-H460 [7]): 100% | Activity (NCI-H460 [8]): 100% | Activity (NCI-H460 [9]): 100% | Activity (NCI-H460 [10]): 100% | Activity (NCI-H460 [11]): Dose-dependent effect | IC50 (NCI-H460 [11]; NCI-H460, 12 h): 51.7 nM | Ratio IC50 (NCI-H460 [12]): 4 | viability at 0.001 µM (NCI-H460 [13]): 77% | viability at 0.01 µM (NCI-H460 [14]): 13.9% | viability at 0.025 µM (NCI-H460 [15]): 7.14% | viability at 0.05 µM (NCI-H460 [16]): 6.18% | viability at 0.1 µM (NCI-H460 [17]): 5% | viability at 0.5 µM (NCI-H460 [18]): 3.69% | viability at 1 µM (NCI-H460 [19]): 3.25% | GI50 (NCI-H460 [20]): 1.93 nM | GI50 (CCRF-CEM): 8.49 nM | GI50 (HL-60(TB)): 2.96 nM | GI50 (K562): 19.5 nM | GI50 (HCC 2998): 16.5 nM | GI50 (HCT-116): inactive | GI50 (SF-539): 7.8 nM | GI50 (U-251): 12.7 nM | GI50 (SK-MEL-2): inactive | GI50 (IGROV-1): 5.23 nM | GI50 (OVCAR-5): 17.4 nM | GI50 (OVCAR-8): 2.5 nM | GI50 (NCI/ADR-RES): 4.12 nM | GI50 (CAKI-1): 3.32 nM | GI50 (RXF 393): 1.22 nM | GI50 (BT-549): 2.41 nM | GI50 (T47D): 20.6 nM | GI50 (MDA-MB-435): 21 nM | GI50 (NCI-H460 [21]): Dose-dependent effect | GI50 (NCI-H460 [21]; NCI-H460, 48 h): 2 nM

— ChEMBL document CHEMBL1817593, “C5'-Alkyl Substitution Effects on Digitoxigenin α-l-Glycoside Cancer Cytotoxicity” (ACS Med Chem Lett, 2011)
